The values below come from ChEMBL document CHEMBL3297648, “Diterpenoids from the Chinese liverwort Heteroscyphus tener and their antiproliferative effects” (J Nat Prod, 2014).

Assay [1] concerns NCI-H292. As to the kind of experiment: Antiproliferative activity against human NCI-H292 cells assessed as inhibition of cell viability after 24 hrs by MTT assay. It counts as functional, cell-based. As to conditions: NCI-H292, 24 h. Put shortly: (§1)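 Cells grown to 50–70% confluence (RWPE1 in K-SFM with pituitary extract and EGF; the other lines in RPMI 1640 with 10% FBS), 5% CO2, 37 °C. Treated for 24 h with DMSO vehicle, compounds, or cisplatin as positive control. MTT (5 mg/mL) added for 4 h, formazan dissolved in DMSO, absorbance read at 570 nm. Viability taken relative to untreated cells after blank subtraction, IC50 fitted from % viability, at least three experiments.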
Background: Tetrazolium dyes change colour on reduction, which living cells bring about.

In assay [2] the test system is K562. As to the kind of experiment: Antiproliferative activity against human K562 cells assessed as inhibition of cell viability after 24 hrs by MTT assay. In kind it is functional, cell-based. As to conditions: K562, 24 h. In a few lines: as §1
For assay [3], the system named is DU-145. As to the kind of experiment: Antiproliferative activity against human DU145 cells assessed as inhibition of cell viability after 24 hrs by MTT assay. It counts as functional, cell-based. The settings on record: DU-145, 24 h. In a few lines:
as §1

For assay [4], the system named is A549. As to the kind of experiment: Antiproliferative activity against human A549 cells assessed as inhibition of cell viability after 24 hrs by MTT assay. It counts as functional, cell-based. The settings on record: A549, 24 h. In a few lines: as §1
The nature of assay [5]: Antiproliferative activity against HBE cells assessed as inhibition of cell viability after 24 hrs by MTT assay. In kind it is cell-based. The settings on record: Homo sapiens. Put shortly:
as §1

The nature of assay [6]: Antiproliferative activity against human PC3 cells assessed as inhibition of cell viability after 24 hrs by MTT assay. In kind it is functional, cell-based. The settings on record: PC-3, 24 h. In a few lines:
as §1

The subject of assay [7] is NCI-H1299. As to the kind of experiment: Antiproliferative activity against human NCI-H1299 cells assessed as inhibition of cell viability after 24 hrs by MTT assay. It counts as functional, cell-based. As to conditions: NCI-H1299, 24 h. In a few lines:
as §1

The nature of assay [8]: Antiproliferative activity against human RWPE1 cells assessed as inhibition of cell viability after 24 hrs by MTT assay. In kind it is cell-based. The settings on record: RWPE-1, 24 h. In a few lines:
as §1

Assay [9] relates to NCI-H446. As to the kind of experiment: Antiproliferative activity against human NCI-H446 cells assessed as inhibition of cell viability after 24 hrs by MTT assay. In kind it is functional, cell-based. As to conditions: NCI-H446, 24 h. Put shortly:
as §1

pIC50: −log10 of the molar value. A value given as a limit tells only on which side of the number the result lay.

Usually pIC50 stands for the negative decadic logarithm of the IC50, by convention in mol/L.

With `C=C[C@]1(C)CC[C@H]2[C@]3(C)CCCC(C)(C)[C@H]3[C@@H]3C[C@@]2(O1)C(=O)O3`, the negative-log IC50 (pIC50) in assay [1] was 4.97; in [2], 4.47; in assay [3], 4.72; in assay [4], 4.67; in assay [5] it was 4.27; in assay [6] it was 4.70. For the same compound, the negative-log IC50 (pIC50) in [7] was 4.66; in assay [8], 4.58; in assay [9], 4.78.
Regarding `CC(C)[C@H]1CC[C@]2(C)C[C@]3(O)C(=CC(=O)[C@H]3C)[C@@H](C)CC[C@@H]12` [ANADENSIN], the pIC50 in [1] was 4.40; in assay [2] it was less than 4.40; in [3] it was less than 4.40; in assay [4], less than 4.40; in assay [5] it was less than 4.40; in [6], less than 4.40. Also, the pIC50 was 4.57 in assay [7], less than 4.40 in assay [8] and less than 4.40 in [9].
